Measured values: ChEMBL document CHEMBL4257569, “Novel KV7 ion channel openers for the treatment of epilepsy and implications for detrusor tissue contraction” (Bioorg Med Chem Lett, 2018)
Converted amounts (≈) assume the structure as drawn. The source made the active and inactive calls.

Tests used:
Mus musculus [1] = test: Anti-seizure activity in CD-1 mouse model of pentylenetetrazol-induced clonic seizures assessed as effect on time to onset of seizure at 10 to 60 mg/kg, po; assay type: functional, organism-based
[2] = molecular target: Voltage-gated potassium channel KCNQ3/KCNQ5 (Homo sapiens, UniProt O43525+Q9NR82); test: Activation of human Kv7.3/7.5 by patch clamp method
P-gp = test: Substrate activity at P-gp (unknown origin) assessed as efflux ratio; assay type: ADME; conditions: human, not told
[3] = Inhibition of carbachol-induced contraction in human bladder at 10 uM; assay type: tissue-based, Urinary bladder
Mus musculus [4] = test: Anti-seizure activity in CD-1 mouse model of pentylenetetrazol-induced tonic seizures assessed as effect on time to onset of seizure at 10 to 60 mg/kg, po; assay type: functional, organism-based
[5] = molecular target: T1, Voltage-gated potassium channel, KQT; KCNQ2(Kv7.2)/KCNQ3(Kv7.3) (Homo sapiens) (UniProt O43526+O43525); test: Activation of human Kv7.2/7.3 by patch clamp method relative to ML213
Procedure, shortened: (§1)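 Kv7.2/7.3 EC50s were measured on the IonWorks Quattro (IWQ) automated patch-clamp platform. Efficacy is expressed as % of the maximal response to the reference opener ML213.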

[6] = Kinetic aqueous solubility of the compound by CAD or CLND method; assay type: physicochemical; conditions: buffer; read-out: Kinetic_solubility
[7] = molecular target: Voltage-gated potassium channel, KQT; KCNQ2(Kv7.2)/KCNQ3(Kv7.3) (Homo sapiens, UniProt O43525+O43526); test: Activation of human Kv7.2/7.3 by patch clamp method; procedure, shortened: as §1
[8] = molecular target: T2, Potassium voltage-gated channel subfamily KQT member 4 (Homo sapiens, UniProt P56696); test: Activation of human Kv7.4 by patch clamp method
T2 sequence (P56696 whole entry): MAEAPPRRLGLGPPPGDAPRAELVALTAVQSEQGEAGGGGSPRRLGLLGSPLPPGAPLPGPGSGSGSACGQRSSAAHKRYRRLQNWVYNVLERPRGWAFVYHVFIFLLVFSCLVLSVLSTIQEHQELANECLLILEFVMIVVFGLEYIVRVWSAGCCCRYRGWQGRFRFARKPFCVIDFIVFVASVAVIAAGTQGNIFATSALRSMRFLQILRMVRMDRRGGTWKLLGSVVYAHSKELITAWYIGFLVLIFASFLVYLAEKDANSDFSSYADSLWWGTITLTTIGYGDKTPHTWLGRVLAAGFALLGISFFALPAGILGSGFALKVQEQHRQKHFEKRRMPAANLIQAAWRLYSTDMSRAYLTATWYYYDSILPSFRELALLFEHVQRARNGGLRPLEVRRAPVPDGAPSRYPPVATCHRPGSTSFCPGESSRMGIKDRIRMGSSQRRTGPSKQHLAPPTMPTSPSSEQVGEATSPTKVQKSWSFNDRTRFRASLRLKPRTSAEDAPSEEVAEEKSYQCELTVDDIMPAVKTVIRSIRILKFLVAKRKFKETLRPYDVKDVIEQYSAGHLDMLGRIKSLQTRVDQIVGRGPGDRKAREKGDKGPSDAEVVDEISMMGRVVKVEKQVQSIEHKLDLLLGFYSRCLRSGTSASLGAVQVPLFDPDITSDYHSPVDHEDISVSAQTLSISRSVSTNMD

Mus musculus [9] = test: Toxicity in CD-1 mouse at 10 to 60 mg/kg, po by rotarod test; assay type: organism-based; conditions: in vivo
[10] = Ratio of drug level in brain to blood of iv dosed mouse; assay type: ADME, organism-based; conditions: brain and blood
[11] = molecular target: T1, Voltage-gated potassium channel, KQT; KCNQ2(Kv7.2)/KCNQ3(Kv7.3) (Homo sapiens); test: Activation of human Kv7.2/7.3 assessed as difference in G-V midpoint between pre-compound and post-compound conditions at 0.4 uM at -90 mV holding potential by QPatch method; assay type: protein-complex assay
[12] = molecular target: T1, Voltage-gated potassium channel, KQT; KCNQ2(Kv7.2)/KCNQ3(Kv7.3) (Homo sapiens); test: Activation of human Kv7.2/7.3 assessed as difference in G-V midpoint between pre-compound and post-compound conditions at 10 uM at -90 mV holding potential by QPatch method; assay type: protein-complex assay
Mus musculus [13] = test: Dose normalized AUC (0 to t) in iv dosed mouse; assay type: ADME, organism-based; conditions: in vivo
Mus musculus [14] = test: Anti-seizure activity in CD-1 mouse assessed as increase in seizure threshold at 10 to 60 mg/kg, po by maximal electroshock-threshold test; assay type: functional, organism-based
[15] = Clearance in iv dosed mouse; assay type: ADME, organism-based; conditions: in vivo
[16] = molecular target: T1, Voltage-gated potassium channel, KQT; KCNQ2(Kv7.2)/KCNQ3(Kv7.3) (Homo sapiens); test: Activation of human Kv7.2/7.3 assessed as difference in G-V midpoint between pre-compound and post-compound conditions at 0.08 uM at -90 mV holding potential by QPatch method; assay type: protein-complex assay
[17] = molecular target: T1, Voltage-gated potassium channel, KQT; KCNQ2(Kv7.2)/KCNQ3(Kv7.3) (Homo sapiens); test: Activation of human Kv7.2/7.3 assessed as difference in G-V midpoint between pre-compound and post-compound conditions at 0.016 uM at -90 mV holding potential by QPatch method; assay type: protein-complex assay
[18] = molecular target: T1, Voltage-gated potassium channel, KQT; KCNQ2(Kv7.2)/KCNQ3(Kv7.3) (Homo sapiens); test: Activation of human Kv7.2/7.3 assessed as difference in G-V midpoint between pre-compound and post-compound conditions at 2 uM at -90 mV holding potential by QPatch method; assay type: protein-complex assay
[19] = Activation of Kv7 from rat cortical neurons assessed as reduction in spontaneous neuronal firing activity after 15 mins by multi-electrode array method; conditions: 0.25 h
[20] = molecular target: T1, Voltage-gated potassium channel, KQT; KCNQ2(Kv7.2)/KCNQ3(Kv7.3) (Homo sapiens); test: Activation of human wild type Kv7.2/7.3 expressed in CHO cells assessed as 86Rb efflux at 0.001 to 100 uM after 10 mins by microbeta liquid scintillation counting analysis; assay type: cell-based
[21] = Activation of human Kv7.2 W236L mutant/Kv7.3 W265L mutant expressed in CHO cells assessed as 86Rb efflux at 0.001 to 100 uM after 10 mins by microbeta liquid scintillation counting analysis; assay type: cell-based
[22] = molecular target: T1, Voltage-gated potassium channel, KQT; KCNQ2(Kv7.2)/KCNQ3(Kv7.3) (Homo sapiens); test: Activation of human Kv7.2/7.3 assessed as difference in G-V midpoint between pre-compound and post-compound conditions at 1.2 uM at -90 mV holding potential by QPatch method; assay type: protein-complex assay
[23] = molecular target: T1, Voltage-gated potassium channel, KQT; KCNQ2(Kv7.2)/KCNQ3(Kv7.3) (Homo sapiens); test: Activation of human Kv7.2/7.3 assessed as difference in G-V midpoint between pre-compound and post-compound conditions at 30 uM at -90 mV holding potential by QPatch method; assay type: protein-complex assay
[24] = molecular target: T1, Voltage-gated potassium channel, KQT; KCNQ2(Kv7.2)/KCNQ3(Kv7.3) (Homo sapiens); test: Activation of human Kv7.2/7.3 assessed as difference in G-V midpoint between pre-compound and post-compound conditions at 0.048 uM at -90 mV holding potential by QPatch method; assay type: protein-complex assay
[25] = molecular target: T1, Voltage-gated potassium channel, KQT; KCNQ2(Kv7.2)/KCNQ3(Kv7.3) (Homo sapiens); test: Activation of human Kv7.2/7.3 assessed as difference in G-V midpoint between pre-compound and post-compound conditions at 6 uM at -90 mV holding potential by QPatch method; assay type: protein-complex assay
[26] = molecular target: T1, Voltage-gated potassium channel, KQT; KCNQ2(Kv7.2)/KCNQ3(Kv7.3) (Homo sapiens); test: Activation of human Kv7.2/7.3 assessed as difference in G-V midpoint between pre-compound and post-compound conditions at 0.24 uM at -90 mV holding potential by QPatch method; assay type: protein-complex assay
[27] = Clearance in human liver microsomes; assay type: ADME, microsome
[28] = molecular target: T1, Voltage-gated potassium channel, KQT; KCNQ2(Kv7.2)/KCNQ3(Kv7.3) (Homo sapiens); test: Activation of human Kv7.2/7.3 assessed as difference in G-V midpoint between pre-compound and post-compound conditions at 3 uM at -90 mV holding potential by QPatch method; assay type: protein-complex assay

Chain of Voltage-gated potassium channel KCNQ3/KCNQ5 (O43525 whole entry): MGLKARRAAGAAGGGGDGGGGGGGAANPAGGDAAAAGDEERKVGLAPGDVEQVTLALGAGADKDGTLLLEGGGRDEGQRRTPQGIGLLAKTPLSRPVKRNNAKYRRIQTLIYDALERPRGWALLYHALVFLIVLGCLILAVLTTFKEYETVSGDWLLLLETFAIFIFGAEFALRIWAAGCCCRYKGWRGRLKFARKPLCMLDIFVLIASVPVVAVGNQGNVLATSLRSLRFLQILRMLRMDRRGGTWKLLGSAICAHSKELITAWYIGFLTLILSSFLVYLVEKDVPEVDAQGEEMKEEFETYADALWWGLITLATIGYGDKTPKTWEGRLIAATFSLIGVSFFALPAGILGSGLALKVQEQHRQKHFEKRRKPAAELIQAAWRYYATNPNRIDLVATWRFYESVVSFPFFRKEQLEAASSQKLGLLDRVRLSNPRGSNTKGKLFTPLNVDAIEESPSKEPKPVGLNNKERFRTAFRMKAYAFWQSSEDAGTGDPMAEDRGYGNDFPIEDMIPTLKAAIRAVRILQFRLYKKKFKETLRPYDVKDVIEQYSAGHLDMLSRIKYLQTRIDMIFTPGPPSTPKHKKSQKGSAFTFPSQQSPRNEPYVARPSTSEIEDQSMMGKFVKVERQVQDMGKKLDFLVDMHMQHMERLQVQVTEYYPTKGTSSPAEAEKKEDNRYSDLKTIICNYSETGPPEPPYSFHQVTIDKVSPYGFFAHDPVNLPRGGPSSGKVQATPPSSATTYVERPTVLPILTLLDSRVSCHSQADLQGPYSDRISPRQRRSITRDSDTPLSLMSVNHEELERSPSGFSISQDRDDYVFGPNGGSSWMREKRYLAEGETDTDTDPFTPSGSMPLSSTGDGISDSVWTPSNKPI
Chain of Voltage-gated potassium channel KCNQ3/KCNQ5 (Q9NR82 whole entry): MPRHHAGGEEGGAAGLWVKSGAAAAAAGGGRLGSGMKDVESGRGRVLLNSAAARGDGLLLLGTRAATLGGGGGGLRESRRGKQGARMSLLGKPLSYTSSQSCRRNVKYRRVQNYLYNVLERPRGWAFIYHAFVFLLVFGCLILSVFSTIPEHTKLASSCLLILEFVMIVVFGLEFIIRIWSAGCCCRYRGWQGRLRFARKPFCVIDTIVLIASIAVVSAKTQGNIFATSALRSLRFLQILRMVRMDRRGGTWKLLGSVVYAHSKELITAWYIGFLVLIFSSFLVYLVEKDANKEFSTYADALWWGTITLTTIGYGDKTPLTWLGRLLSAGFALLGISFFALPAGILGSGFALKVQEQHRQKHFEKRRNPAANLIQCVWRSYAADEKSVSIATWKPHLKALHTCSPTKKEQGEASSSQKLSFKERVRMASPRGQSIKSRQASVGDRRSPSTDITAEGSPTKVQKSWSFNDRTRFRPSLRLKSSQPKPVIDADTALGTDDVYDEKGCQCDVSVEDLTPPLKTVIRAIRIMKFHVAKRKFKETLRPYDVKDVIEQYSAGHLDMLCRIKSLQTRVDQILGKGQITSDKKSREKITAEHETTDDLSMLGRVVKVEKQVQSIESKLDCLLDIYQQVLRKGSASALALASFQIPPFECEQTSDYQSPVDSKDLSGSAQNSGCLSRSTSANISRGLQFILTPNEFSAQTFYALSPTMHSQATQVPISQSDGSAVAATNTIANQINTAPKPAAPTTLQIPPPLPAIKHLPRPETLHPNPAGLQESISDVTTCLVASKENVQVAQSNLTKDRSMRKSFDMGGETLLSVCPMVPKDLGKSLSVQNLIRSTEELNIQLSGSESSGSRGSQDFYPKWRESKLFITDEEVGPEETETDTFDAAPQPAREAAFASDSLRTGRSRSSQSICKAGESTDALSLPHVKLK
Chain of Voltage-gated potassium channel, KQT; KCNQ2(Kv7.2)/KCNQ3(Kv7.3) (O43526 whole entry): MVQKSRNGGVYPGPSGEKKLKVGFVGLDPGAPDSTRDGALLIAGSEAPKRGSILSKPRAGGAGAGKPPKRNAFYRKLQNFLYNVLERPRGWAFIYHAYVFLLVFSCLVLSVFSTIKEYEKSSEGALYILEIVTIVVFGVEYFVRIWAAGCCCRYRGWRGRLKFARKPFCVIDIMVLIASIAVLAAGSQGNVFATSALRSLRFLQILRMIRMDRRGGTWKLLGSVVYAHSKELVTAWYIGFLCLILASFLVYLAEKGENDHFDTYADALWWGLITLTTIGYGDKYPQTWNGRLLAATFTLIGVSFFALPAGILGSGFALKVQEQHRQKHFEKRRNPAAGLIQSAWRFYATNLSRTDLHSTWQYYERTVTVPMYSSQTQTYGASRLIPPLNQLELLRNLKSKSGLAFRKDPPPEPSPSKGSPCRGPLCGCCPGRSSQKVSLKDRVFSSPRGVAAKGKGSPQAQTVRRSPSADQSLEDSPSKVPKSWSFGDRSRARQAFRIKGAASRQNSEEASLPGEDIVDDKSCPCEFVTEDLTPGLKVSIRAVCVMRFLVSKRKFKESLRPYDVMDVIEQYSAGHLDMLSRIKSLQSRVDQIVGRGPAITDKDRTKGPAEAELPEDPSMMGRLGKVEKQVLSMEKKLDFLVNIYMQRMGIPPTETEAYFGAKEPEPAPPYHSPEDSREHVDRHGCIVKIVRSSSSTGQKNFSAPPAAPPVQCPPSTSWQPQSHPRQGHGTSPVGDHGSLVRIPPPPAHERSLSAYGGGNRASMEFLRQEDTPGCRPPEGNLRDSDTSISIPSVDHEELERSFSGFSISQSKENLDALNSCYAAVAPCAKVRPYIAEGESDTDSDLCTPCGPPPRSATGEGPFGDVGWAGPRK
Chain of Voltage-gated potassium channel, KQT; KCNQ2(Kv7.2)/KCNQ3(Kv7.3) (O43525 whole entry): as the sequence (O43525 whole entry) above

Row | Compound | EC50 [2] | efflux ratio (P-gp) | %max [5] | solubility kinetic [6] | EC50 [7] | EC50 [8] | Activity [20] | Activity [21] | further results
1 | CS(=O)(=O)c1cccc([C@H](CO)NC(=O)c2cc(S(F)(F)(F)(F)F)ccc2Oc2ccccc2)c1 | 0.08 µM | < 2 | 101% | 121 µM (≈ 65 µg/mL) | 0.02 to 0.06 µM | > 10 µM |  |  | Activity (Mus musculus [1]): Active; inhibition (INH) [3]: Not Active; Activity (Mus musculus [4]): Active
2 | C[C@H](NC(=O)c1cc(F)c(F)cc1Oc1ccccc1)c1cccc(S(C)(=O)=O)c1 | 0.2 µM | < 2 | 132% | 145 µM (≈ 62.6 µg/mL) | 0.13 to 0.2 µM | 0.16 µM |  |  | Activity (Mus musculus [9]): Non-Toxic; Activity (Mus musculus [1]): Active; Kp [10]: 1.3; V1/2 [11]: 14.3 mV; Activity (Mus musculus [4]): Active; V1/2 [12]: 26.8 mV; AUCt/dose (Mus musculus [13]): 0.33 µg·h/mL; Activity (Mus musculus [14]): Dose-dependent effect; clearance [15]: 31 mL/min/kg; V1/2 [16]: 5.1 mV; V1/2 [17]: 0.4 mV; V1/2 [18]: 23.1 mV; IC50 [19]: 0.11 µM
3 | O=C(Nc1ccc(Cl)nc1)c1ccc(F)c(F)c1 | > 10 µM |  |  |  | 0.46 µM | > 10 µM | 0.46 µM | 0.43 to 1.81 µM | Activity (Mus musculus [9]): Non-Toxic; Activity (Mus musculus [14]): Dose-dependent effect
4 | O=C(N[C@@H](CO)c1cccc(C(F)(F)F)c1)[C@H]1CC(F)(F)CC[C@@H]1c1ccccc1 | 0.25 µM | < 2 | 96% | 119 µM (≈ 50.9 µg/mL) | 0.05 to 0.08 µM | 0.02 µM |  |  | 
5 | O=C(N[C@@H](CO)c1cccc(Cl)c1)[C@H]1CC(F)(F)CC[C@@H]1c1ccccc1 | 0.36 µM | < 2 | 141% | 318 µM (≈ 125 µg/mL) | 0.1 to 0.3 µM | 0.1 µM |  |  | V1/2 [22]: 21 mV; Activity (Mus musculus [9]): Non-Toxic; Kp [10]: 0.8; V1/2 [23]: 27.8 mV; AUCt/dose (Mus musculus [13]): 0.51 µg·h/mL; V1/2 [24]: 1.8 mV; V1/2 [25]: 29.5 mV; Activity (Mus musculus [14]): Dose-dependent effect; clearance [15]: 48 mL/min/kg; V1/2 [26]: 10.2 mV; IC50 [19]: 0.28 µM
6 | C[C@H](NC(=O)c1cc(C(F)(F)F)ccc1Oc1ccccc1)c1cccc(S(C)(=O)=O)c1 |  | < 2 | 134% | 57 µM (≈ 26.4 µg/mL) | 0.04 µM |  |  |  | 
7 | CS(=O)(=O)c1cccc([C@H](CO)NC(=O)c2cc(C(F)(F)F)ccc2Oc2ccccc2)c1 |  | < 2 | 77% | 11 µM (≈ 5.27 µg/mL) | 0.08 µM |  |  |  | 
8 | CS(=O)(=O)c1cccc(CNC(=O)c2cc(S(F)(F)(F)(F)F)ccc2Oc2ccccc2)c1 |  | < 2 | 185% | 7 µM (≈ 3.55 µg/mL) | 0.08 µM |  |  |  | 
9 | O=C(N[C@@H](CO)c1ccccc1)[C@H]1CCCC[C@@H]1c1ccccc1 |  | < 2 | 165% | 455 µM (≈ 147 µg/mL) | 0.79 µM |  |  |  | 
10 | CS(=O)(=O)c1cccc(CNC(=O)c2cc(C(F)(F)F)ccc2Oc2ccccc2)c1 |  | < 2 | 245% | 23 µM (≈ 10.3 µg/mL) | 0.16 µM |  | 0.05 µM | > 30 µM | 
11 | O=C(N[C@@H](CO)c1ccccc1)[C@H]1CC(F)(F)CC[C@@H]1c1ccccc1 |  | < 2 | 108% | 332 µM (≈ 119 µg/mL) | 1.3 µM |  |  |  | 
12 | CS(=O)(=O)c1cccc(CNC(=O)c2cc(C(F)(F)F)ccc2Sc2ccccc2)c1 |  | < 2 | 175% | 34 µM (≈ 15.8 µg/mL) | 0.2 µM |  | 0.02 µM | > 30 µM | CLH [27]: > 3 mL/min/g
13 | Cc1cc(C)c(NC(=O)C2CC3CCC2C3)c(C)c1 (stereo unspecified) | 0.5 µM |  |  |  | 0.04 µM | 1.6 µM | 0.04 µM | > 11 µM | V1/2 [28]: 24.7 to 28.4 mV
14 | CCOC(=O)Nc1ccc(NCc2ccc(F)cc2)cc1N |  |  |  |  |  |  | 0.32 µM | > 30 µM | 
15 | C[C@H](NC(=O)[C@H]1CC(F)(F)CC[C@@H]1c1ccccc1)c1ccccc1 | 0.4 µM | < 2 | 140% | 25 µM (≈ 8.59 µg/mL) | 0.2 to 0.4 µM | 4 µM |  |  | 
16 | C[C@H](NC(=O)[C@H]1CCCC[C@@H]1c1ccccc1)c1ccccc1 |  | < 2 | 115% | 57 µM (≈ 17.5 µg/mL) | 0.25 µM |  | 0.1 µM | > 30 µM | 
